# Legend:
# [1] = system: ACHN; experiment: Growth inhibition of human ACHN cells after 48 hrs; assay type: functional
# How it was run: (§1)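 NCI-60 human tumour cell line panel screen run at the US National Cancer Institute under its standard cytotoxicity protocol. It covers leukaemia, NSCLC, colon, CNS, melanoma, ovarian, renal, prostate and breast lines. An initial single-dose test was followed by five-dose testing with 48 h compound exposure.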
# [2] = system: CAKI-1; experiment: Growth inhibition of human CAKI-1 cells after 48 hrs; assay type: functional; settings: CAKI-1, 48 h; how it was run: as §1
# [3] = Growth inhibition of human RXF393 cells after 48 hrs; assay type: functional; settings: RXF 393, 48 h; how it was run: as §1
# [4] = system: SN12C; experiment: Growth inhibition of human SN12C cells after 48 hrs; assay type: functional
# How it was run: (§2)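 Run by the NCI 58-cell-line screen under its standard cytotoxicity protocol. Compounds were first tested at a single dose, then at five doses. Cells were exposed to compound for 48 h.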
# [5] = system: TK-10; experiment: Growth inhibition of human TK10 cells after 48 hrs; assay type: functional; settings: TK-10, 48 h; how it was run: as §2
# [6] = Growth inhibition of human PC3 cells after 48 hrs; assay type: functional; settings: PC-3, 48 h; how it was run: as §1
# [7] = system: DU-145; experiment: Growth inhibition of human DU145 cells after 48 hrs; assay type: functional; settings: DU-145, 48 h; how it was run: as §1
# [8] = system: MDA-MB-231; experiment: Growth inhibition of human MDA-MB-231 cells after 48 hrs; assay type: functional; settings: MDA-MB-231, 48 h; how it was run: as §1
# [9] = Growth inhibition of human Hs 578T cells after 48 hrs; assay type: functional; how it was run: as §1
# [10] = system: MDA-MB-468; experiment: Growth inhibition of human MDA-MB-468 cells after 48 hrs; assay type: functional; settings: MDA-MB-468, 48 h; how it was run: as §1
# [11] = system: MCF7; experiment: Cytotoxicity against human MCF7 cells assessed as cell viability after 24 hrs incubation by MTT assay; assay type: functional, cell-based; settings: MCF7, 24 h
# How it was run: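 Cell lines came from DSMZ; primary human fibroblasts served as non-cancer controls. Cells were grown in medium with 10% FCS, seeded at 50,000 cells/ml, and grown 2 days at 37 °C, 10% CO2. Serial dilutions were then added for 24 h. MTT (final 0.5 mg/ml) was added for 2 h. Formazan was pelleted, PBS-washed, dissolved in isopropanol/0.4% HCl and read at 590 nm. Two parallel experiments were run. IC50 was taken as the concentration giving 50% of untreated-control absorbance.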
# [12] = system: Candida albicans; experiment: Antimicrobial activity against Candida albicans assessed as inhibition at 20 ug/6 mm disk after 1 to 2 days by agar diffusion assay; assay type: functional
# How it was run: (§3)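 Standard agar diffusion: 6-mm paper disks loaded with 20 µg of compound were placed on inoculated plates. Inhibition-zone diameter (mm) was read after 1 and 2 days of growth.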
# [13] = system: Mycolicibacterium phlei; experiment: Antimicrobial activity against Mycobacterium phlei assessed as inhibition at 20 ug/6 mm disk after 1 to 2 days by agar diffusion assay; assay type: functional; how it was run: as §3
# [14] = system: Klebsiella pneumoniae; experiment: Antimicrobial activity against Klebsiella pneumoniae assessed as inhibition at 20 ug/6 mm disk after 1 to 2 days by agar diffusion assay; assay type: functional; how it was run: as §3
# [15] = system: Pseudomonas aeruginosa; experiment: Antimicrobial activity against Pseudomonas aeruginosa assessed as inhibition at 20 ug/6 mm disk after 1 to 2 days by agar diffusion assay; assay type: functional; how it was run: as §3
# [16] = Growth inhibition of human EKVX cells after 48 hrs; assay type: functional; how it was run: as §1
# [17] = system: NCI-H226; experiment: Growth inhibition of human NCI-H226 cells after 48 hrs; assay type: functional; settings: NCI-H226, 48 h; how it was run: as §1
# [18] = system: NCI-H322M; experiment: Growth inhibition of human NCI-H322M cells after 48 hrs; assay type: functional; how it was run: as §1
# [19] = system: NCI-H460; experiment: Growth inhibition of human NCI-H460 cells after 48 hrs; assay type: functional; settings: NCI-H460, 48 h, read-out: pLC50 (the source's name) (converted); how it was run: as §1
# [20] = Growth inhibition of human COLO205 cells after 48 hrs; assay type: functional; settings: COLO 205, 48 h; how it was run: as §1
# [21] = Growth inhibition of human HCC2998 cells after 48 hrs; assay type: functional; settings: HCC 2998, 48 h; how it was run: as §1
# [22] = Growth inhibition of human HCT15 cells after 48 hrs; assay type: functional; settings: HCT-15, 48 h; how it was run: as §1
# [23] = system: KM12; experiment: Growth inhibition of human KM12 cells after 48 hrs; assay type: functional; settings: KM12, 48 h; how it was run: as §1
# [24] = system: SW-620; experiment: Growth inhibition of human SW620 cells after 48 hrs; assay type: functional; settings: SW-620, 48 h; how it was run: as §2
# [25] = Growth inhibition of human SF539 cells after 48 hrs; assay type: functional; settings: SF-539, 48 h; how it was run: as §1
# [26] = system: U-251; experiment: Growth inhibition of human U251 cells after 48 hrs; assay type: functional; settings: U-251, 48 h, read-out: pLC50 (the source's name) (converted); how it was run: as §2
# [27] = system: Malme-3M; experiment: Growth inhibition of human MALME-3M cells after 48 hrs; assay type: functional; how it was run: as §1
# [28] = system: M14; experiment: Growth inhibition of human M14 cells after 48 hrs; assay type: functional; settings: M14, 48 h; how it was run: as §1
# [29] = system: SK-MEL-28; experiment: Growth inhibition of human SK-MEL-28 cells after 48 hrs; assay type: functional; settings: SK-MEL-28, 48 h; how it was run: as §1
# [30] = system: IGROV-1; experiment: Growth inhibition of human IGROV1 cells after 48 hrs; assay type: functional; settings: IGROV-1, 48 h; how it was run: as §1
# [31] = Growth inhibition of human OVCAR3 cells after 48 hrs; assay type: functional; settings: OVCAR-3, 48 h; how it was run: as §1
# [32] = Growth inhibition of human OVCAR5 cells after 48 hrs; assay type: functional; settings: OVCAR-5, 48 h; how it was run: as §1
# [33] = system: 786-0; experiment: Growth inhibition of human 786-0 cells after 48 hrs; assay type: functional; settings: 786-0, 48 h; how it was run: as §1
# [34] = read-out: pLC50 (the source's name) (converted)
compound,measurement,setting,value
COc1ccc(N(CC(=O)NCCC[Te]c2ccccc2)C(=O)CCSC2=C(C)C(=O)c3ccccc3C2=O)cc1,GI50,[1],1.35 µM
same,LC50,[1],6.76 µM
same,TGI,[1]; read-out: pTGI (converted),3.02 µM
same,GI50,[2],3.09 µM
same,LC50,[2],21.4 µM
same,TGI,[2]; read-out: pTGI (converted),6.17 µM
same,GI50,[3],1.86 µM
same,LC50,[3],7.94 µM
same,TGI,[3]; read-out: pTGI (converted),3.8 µM
same,LC50,[4],23.4 µM
same,GI50,[5],2.82 µM
same,LC50,[5],28.8 µM
same,TGI,[5]; read-out: pTGI (converted),6.92 µM
same,LC50,[6],14.8 µM
same,GI50,[7],0.955 µM
same,LC50,[7],4.9 µM
same,TGI,[7]; read-out: pTGI (converted),2.19 µM
same,GI50,[8],1.23 µM
same,LC50,[8],14.8 µM
same,TGI,[8]; read-out: pTGI (converted),3.89 µM
same,GI50,[9],1.78 µM
same,LC50,[9],> 100 µM
same,GI50,[10],1.66 µM
same,LC50,[10],6.76 µM
same,TGI,[10]; read-out: pTGI (converted),3.39 µM
same,IC50,[11],7 µM
same,diameter of the inhibition zone (DIZ),[12],0 mm
same,diameter of the inhibition zone (DIZ),[13],15 mm
same,diameter of the inhibition zone (DIZ),[14],12 mm
same,diameter of the inhibition zone (DIZ),[15],0 mm
same,GI50,[16],0.38 µM
same,CC50,[16]; [34],> 100 µM
same,TGI,[16]; read-out: pTGI (converted),3.31 µM
same,GI50,[17],1.62 µM
same,TGI,[17]; read-out: pTGI (converted),3.63 µM
same,GI50,[18],2.09 µM
same,CC50,[18]; [34],60.3 µM
same,TGI,[18]; read-out: pTGI (converted),6.03 µM
same,CC50,[19],4.68 µM
same,GI50,[20],1.86 µM
same,CC50,[20]; [34],6.61 µM
same,TGI,[20]; read-out: pTGI (converted),3.47 µM
same,GI50,[21],1.23 µM
same,CC50,[21]; [34],9.33 µM
same,TGI,[21]; read-out: pTGI (converted),3.39 µM
same,GI50,[22],0.447 µM
same,CC50,[22]; [34],24.5 µM
same,TGI,[22]; read-out: pTGI (converted),2.34 µM
same,GI50,[23],0.417 µM
same,CC50,[23]; [34],5.13 µM
same,TGI,[23]; read-out: pTGI (converted),1.51 µM
same,GI50,[24],1.95 µM
same,CC50,[24]; [34],45.7 µM
same,TGI,[24]; read-out: pTGI (converted),5.62 µM
same,GI50,[25],2.14 µM
same,CC50,[25]; [34],7.08 µM
same,TGI,[25]; read-out: pTGI (converted),3.89 µM
same,CC50,[26],> 100 µM
same,GI50,[27],2.24 µM
same,CC50,[27]; [34],8.32 µM
same,TGI,[27]; read-out: pTGI (converted),4.37 µM
same,GI50,[28],0.759 µM
same,CC50,[28]; [34],5.25 µM
same,TGI,[28]; read-out: pTGI (converted),2.14 µM
same,GI50,[29],2.09 µM
same,CC50,[29]; [34],12 µM
same,TGI,[29]; read-out: pTGI (converted),4.68 µM
same,GI50,[30],0.776 µM
same,CC50,[30]; [34],5.37 µM
same,TGI,[30]; read-out: pTGI (converted),2.19 µM
same,GI50,[31],1.17 µM
same,CC50,[31]; [34],5.62 µM
same,TGI,[31]; read-out: pTGI (converted),2.04 µM
same,GI50,[32],0.631 µM
same,LC50,[32],6.46 µM
same,TGI,[32]; read-out: pTGI (converted),2.24 µM
same,GI50,[33],2.09 µM
same,LC50,[33],8.91 µM
same,TGI,[33]; read-out: pTGI (converted),4.37 µM

# Source: ChEMBL document CHEMBL3351600, “Sulfur, selenium and tellurium pseudopeptides: synthesis and biological evaluation” (Bioorg Med Chem, 2014)
